Data published in ChEMBL document CHEMBL5500386, “Design, synthesis and bioactivity evaluation of 4-hydroxycoumarin derivatives as potential anti-inflammatory agents against acute lung injury and colitis” (Eur J Med Chem, 2024).
Active and inactive are the calls of the source. The rule behind the calls is not given here.

Experiments:
[1] = system: J774.A1; assay: Antiinflammatory activity in LPS-induced mouse J774.a1 cells assessed as inhibition of IL-6 production at 10 uM pretreated for 2 hrs followed by LPS stimulation and measured after 30 mins by ELISA relative to control; assay type: functional; conditions: time 2.5 hrs
In short: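 J774A.1 cells (DMEM, 10 % FBS, 37 °C) treated with 10 μM compound or 4-HC for 2 h, then LPS. After 30 min, IL-6 in medium measured by ELISA. Result is % inhibition, mean ± SEM of three independent experiments.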

[2] = system: J774.A1; assay: Antiinflammatory activity in LPS-induced mouse J774.A1 cells assessed as reduction in IL-6 mRNA transcription pretreated for 2 hrs followed by LPS stimulation and measured after 6 hrs by RT-qPCR analysis; assay type: functional, cell-based; conditions: dose 2.5-10 µM
In short: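 J774A.1 or THP-1 cells pretreated with compound for 2 h, then LPS 0.5 μg/mL for 6 h, in triplicate. Total RNA extracted and reverse-transcribed. IL-6 quantified by RT-qPCR over 40 cycles and normalised to β-actin.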

[3] = system: Mus musculus; assay: (§1) Antiinflammatory activity in DSS-induced male C57BL/6 mouse model of inflammatory bowel disease assessed as normal appearance of goblet cells at 20 mg/kg, IG administered with compound and DSS for 7 days followed by DSS replacement with distilled water for 3 days by H and E staining based analysis; assay type: functional, organism-based; conditions: time 10.0 day
[4] = system: Mus musculus; assay: Antiinflammatory activity in DSS-induced male C57BL/6 mouse model of inflammatory bowel disease assessed as normal appearance of crypt cells at 20 mg/kg, IG administered with compound and DSS for 7 days followed by DSS replacement with distilled water for 3 days by H and E staining based analysis; assay type: functional, organism-based; conditions: time 10.0 day
[5] = system: Mus musculus; assay: as §1, with “reduction in red and white pulp merging in spleen” for “normal appearance of goblet cells”; assay type: functional, organism-based; conditions: time 10.0 day
[6] = system: Mus musculus; assay: Antiinflammatory activity in DSS-induced male C57BL/6 mouse model of inflammatory bowel disease assessed as decrease in disease index at 20 mg/kg, IG administered with compound and DSS for 7 days followed by DSS replacement with distilled water for 3 days; assay type: functional, organism-based; conditions: time 10.0 day

CC(=O)N1CCN(CCOc2cc(=O)oc3ccccc23)CC1
inhibition at 10 µM [1]: 51.6%
Activity [2]: Dose-Dependent Effect
Activity [3]: Active
Activity [4]: Active
Activity [5]: Active
Activity [6]: Active
